For one data set, the system named is Jurkat. Briefly: Inhibition of NF-kappaB binding to DNA in TNF-alpha-stimulated human Jurkat T cells pretreated for 1 hr before TNFalpha stimulation. It counts as cell-based. The procedure, abridged: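 Jurkat T cells (RPMI 1640, 10% FCS, penicillin/streptomycin) were pretreated 1 h with compound at various concentrations, then stimulated 1 h with 200 U/mL TNF-α. High-salt detergent total extracts (10-20 µg protein) were incubated 25 min at room temperature with poly(dI-dC), BSA and a 33P-labeled NF-κB oligonucleotide. The EMSA value is the lowest concentration giving complete inhibition of DNA binding. Run in duplicate.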

For data set [1], the system named is RAW264.7. Put plainly: Inhibition of NF-kappaB binding to DNA in LPS-stimulated mouse RAW264.7 cells pretreated for 1 hr before LPS stimulation.
The test system of data set [2] is RAW264.7. Briefly: Cytotoxicity against mouse RAW264.7 cells by trypan blue exclusion method. It counts as cell-based.

SMILES strings stand for the structures.

With `C=C1CCC=C(C)[C@@]2(O)[C@H](OC(=O)[C@]3(C)O[C@@H]3C)[C@@H]3[C@@H](OC(=O)[C@@H]3C)[C@H]12`, the Lowest concentration giving complete inhibition of NF-kappaB DNA binding with Jurkat was found to be 200 µM.

As for `C=C1C(=O)O[C@H]2/C=C(\C)CC/C=C(/C)C(=O)[C@H](OC(=O)[C@@]3(C)O[C@H]3C)[C@@H]12`, the Activity was 20 µM in the data set on RAW264.7 [1] and “Non-toxic” in the data set on RAW264.7 [2]. Further, the Lowest concentration giving complete inhibition of NF-kappaB DNA binding in the data set on Jurkat came out at 50 µM.

On to `C=C1C(=O)O[C@@H]2C3O[C@]3(C)CC/C=C(\C)CC[C@@H]12` (stereo partly specified), for which, in the data set on Jurkat, the Lowest concentration giving complete inhibition of NF-kappaB DNA binding was 20 µM.

For the compound `C=C1C(=O)O[C@@H]2[C@H]1[C@@H](OC(=O)[C@]1(C)O[C@@H]1C)C(=O)[C@@]1(C)C=CC[C@@](C)(O)[C@@H]21`, the Activity in the data set with RAW264.7 [1] is 10 µM; with RAW264.7 [2] it was “Non-toxic”. In addition, the Lowest concentration giving complete inhibition of NF-kappaB DNA binding with Jurkat is 10 µM.

In the case of `C=C1C(=O)O[C@H]2/C=C(\C)CC/C=C(/C)[C@@H](OC(=O)/C(C)=C/C)[C@H](O)[C@@H]12`, the Activity was 20 µM with RAW264.7 [1] and “Non-toxic” in the data set on RAW264.7 [2]. Also, the Lowest concentration giving complete inhibition of NF-kappaB DNA binding in the data set on Jurkat amounted to 100 µM.

The values are drawn from ChEMBL document CHEMBL1151173, “Sesquiterpene lactones from Montanoa hibiscifolia that inhibit the transcription factor NF-kappa B” (J Nat Prod, 2004).
